From ChEMBL document CHEMBL3352788, “Characterization of selective exosite-binding inhibitors of matrix metalloproteinase 13 that prevent articular cartilage degradation in vitro” (J Med Chem, 2014)

Key:
Cytochrome P450 1A2 = target: T1, Cytochrome P450 1A2 (Homo sapiens, UniProt P05177); test: Inhibition of CYP1A2 (unknown origin) using tacrin substrate; assay type: ADME
T1 sequence (P05177 whole entry): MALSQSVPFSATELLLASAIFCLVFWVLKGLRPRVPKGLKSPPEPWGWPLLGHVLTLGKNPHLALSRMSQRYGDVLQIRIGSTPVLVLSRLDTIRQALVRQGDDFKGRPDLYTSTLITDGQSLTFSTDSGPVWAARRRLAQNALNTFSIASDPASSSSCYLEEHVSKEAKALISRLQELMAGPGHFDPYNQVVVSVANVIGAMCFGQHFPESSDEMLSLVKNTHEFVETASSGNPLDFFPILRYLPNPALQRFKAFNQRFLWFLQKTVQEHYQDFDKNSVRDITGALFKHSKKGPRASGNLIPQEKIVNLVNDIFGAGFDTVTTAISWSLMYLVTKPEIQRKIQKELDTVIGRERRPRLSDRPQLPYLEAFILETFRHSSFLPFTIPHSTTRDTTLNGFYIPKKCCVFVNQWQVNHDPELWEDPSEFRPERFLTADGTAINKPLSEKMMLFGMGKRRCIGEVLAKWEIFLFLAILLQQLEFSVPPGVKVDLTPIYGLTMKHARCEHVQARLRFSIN
Outline: (§1)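 Human liver microsomes with probe substrate and an NADPH-regenerating system in 0.1 M potassium phosphate pH 7.4 at 37 °C, run in duplicate. Inhibitor at 0–20 μM (0–2.5 μM for one compound), eight concentrations. Reactions were stopped with acetonitrile/formic acid containing isotope-labelled internal standard, and metabolite area ratios were compared with and without inhibitor. IC50 was taken by linear interpolation between bracketing concentrations.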

Cytochrome P450 2D6 = Cytochrome P450 2D6 (Homo sapiens, UniProt P10635); test: Inhibition of CYP2D6 (unknown origin) using dextromethophan substrate; assay type: ADME; outline: as §1
Chain of Cytochrome P450 2D6 (P10635 whole entry): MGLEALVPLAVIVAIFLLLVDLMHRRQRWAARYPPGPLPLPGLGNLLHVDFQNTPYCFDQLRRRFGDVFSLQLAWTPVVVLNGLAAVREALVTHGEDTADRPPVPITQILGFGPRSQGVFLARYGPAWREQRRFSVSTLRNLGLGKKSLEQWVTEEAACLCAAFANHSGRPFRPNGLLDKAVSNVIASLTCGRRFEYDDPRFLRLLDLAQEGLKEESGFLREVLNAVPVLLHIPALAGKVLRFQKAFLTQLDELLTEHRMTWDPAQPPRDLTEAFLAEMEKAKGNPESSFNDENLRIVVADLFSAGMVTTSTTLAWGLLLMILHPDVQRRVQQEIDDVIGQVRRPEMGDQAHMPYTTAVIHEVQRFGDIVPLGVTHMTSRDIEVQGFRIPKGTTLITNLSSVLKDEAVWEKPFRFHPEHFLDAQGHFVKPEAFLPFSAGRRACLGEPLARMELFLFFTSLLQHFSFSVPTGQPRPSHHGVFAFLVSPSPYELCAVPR

Cytochrome P450 2C9 = Cytochrome P450 2C9 (Homo sapiens, UniProt P11712); test: Inhibition of CYP2C9 (unknown origin) using diclofenac substrate; assay type: ADME; outline: as §1
Chain of Cytochrome P450 2C9 (P11712 whole entry): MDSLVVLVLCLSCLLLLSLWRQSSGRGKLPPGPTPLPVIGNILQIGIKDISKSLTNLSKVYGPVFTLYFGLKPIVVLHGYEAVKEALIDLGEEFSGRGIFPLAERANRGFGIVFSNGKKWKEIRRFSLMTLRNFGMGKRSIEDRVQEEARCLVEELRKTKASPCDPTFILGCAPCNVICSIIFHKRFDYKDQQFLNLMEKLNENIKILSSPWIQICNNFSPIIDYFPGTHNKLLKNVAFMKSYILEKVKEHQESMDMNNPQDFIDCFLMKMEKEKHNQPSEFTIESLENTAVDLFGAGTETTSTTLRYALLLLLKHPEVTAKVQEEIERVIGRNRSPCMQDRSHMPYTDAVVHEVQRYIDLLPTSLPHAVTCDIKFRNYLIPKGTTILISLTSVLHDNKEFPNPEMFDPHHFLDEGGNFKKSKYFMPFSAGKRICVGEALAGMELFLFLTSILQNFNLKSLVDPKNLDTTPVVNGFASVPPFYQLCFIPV

Caspase-5 (Homo sapiens) = target: T2, Caspase-5 (Homo sapiens) (UniProt P51878); test: Inhibition of recombinant human caspase 5 using LEHDGP substrate at up to 20 uM after 3 hrs
T2 sequence (whole entry): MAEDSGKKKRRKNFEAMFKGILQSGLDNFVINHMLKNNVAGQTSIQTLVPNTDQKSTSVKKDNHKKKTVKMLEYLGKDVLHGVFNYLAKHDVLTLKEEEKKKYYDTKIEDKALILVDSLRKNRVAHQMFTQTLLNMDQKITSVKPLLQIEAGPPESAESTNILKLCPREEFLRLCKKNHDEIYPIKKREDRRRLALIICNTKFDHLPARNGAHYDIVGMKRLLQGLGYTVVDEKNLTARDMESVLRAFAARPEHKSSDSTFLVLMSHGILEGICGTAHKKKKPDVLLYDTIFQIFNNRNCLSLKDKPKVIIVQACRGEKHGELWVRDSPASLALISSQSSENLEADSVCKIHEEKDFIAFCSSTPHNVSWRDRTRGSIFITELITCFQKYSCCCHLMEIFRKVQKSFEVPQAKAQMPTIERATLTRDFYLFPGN
Outline: (§2)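 Outsourced microfluidic protease panel. Compound was preincubated with each protease for 30 min at 25 °C, then peptide substrate was added for 3 h at 25 °C and quenched with SDS/EDTA/iodoacetate. Substrate-to-product conversion was measured on LabChip. Compounds were tested singly in a 12-point 3-fold dilution series, top 20 μM (5 μM for two reference compounds).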

[1] = target: Stromelysin-1 (Homo sapiens) (UniProt P08254); test: Inhibition of recombinant human MMP-3 using GRIGFL substrate up to 20 uM; outline: as §2
Chain of Stromelysin-1 (Homo sapiens) (P08254 100-477 limits assumed): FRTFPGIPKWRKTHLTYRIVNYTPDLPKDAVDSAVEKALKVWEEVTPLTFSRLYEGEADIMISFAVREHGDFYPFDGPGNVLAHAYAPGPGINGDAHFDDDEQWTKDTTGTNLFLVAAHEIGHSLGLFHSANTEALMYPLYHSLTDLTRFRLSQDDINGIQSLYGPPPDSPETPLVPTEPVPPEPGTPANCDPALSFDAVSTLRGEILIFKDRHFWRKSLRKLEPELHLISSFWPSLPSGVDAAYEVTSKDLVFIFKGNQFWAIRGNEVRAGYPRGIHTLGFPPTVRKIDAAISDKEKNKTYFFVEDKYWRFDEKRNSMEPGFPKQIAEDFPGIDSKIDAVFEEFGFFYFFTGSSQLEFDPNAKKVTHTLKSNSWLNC

[2] = target: Beta-secretase 1 (Homo sapiens) (UniProt P56817); test: Inhibition of recombinant human BACE1 using SEVNLDAEFRKKRR substrate at up to 20 uM after 3 hrs; outline: as §2
Chain of Beta-secretase 1 (Homo sapiens) (P56817 whole entry): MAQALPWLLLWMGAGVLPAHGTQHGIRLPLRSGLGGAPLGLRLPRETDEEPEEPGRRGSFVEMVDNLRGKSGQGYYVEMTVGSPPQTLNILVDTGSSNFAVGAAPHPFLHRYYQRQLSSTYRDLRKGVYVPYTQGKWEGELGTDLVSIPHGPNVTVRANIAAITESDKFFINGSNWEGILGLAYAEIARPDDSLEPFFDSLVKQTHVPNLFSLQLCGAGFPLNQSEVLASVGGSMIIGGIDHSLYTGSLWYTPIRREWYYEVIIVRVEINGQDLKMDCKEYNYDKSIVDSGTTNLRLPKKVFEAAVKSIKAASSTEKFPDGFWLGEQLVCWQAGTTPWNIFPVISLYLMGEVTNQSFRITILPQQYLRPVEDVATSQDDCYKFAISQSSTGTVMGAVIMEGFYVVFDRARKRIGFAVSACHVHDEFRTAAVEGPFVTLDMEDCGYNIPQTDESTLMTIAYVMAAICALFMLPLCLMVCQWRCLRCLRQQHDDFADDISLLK

Caspase-2 (Homo sapiens) = target: T3, Caspase-2 (Homo sapiens) (UniProt P42575); test: Inhibition of recombinant human caspase 2 using DEVDAA substrate at up to 20 uM after 3 hrs; outline: as §2
T3 sequence (whole entry): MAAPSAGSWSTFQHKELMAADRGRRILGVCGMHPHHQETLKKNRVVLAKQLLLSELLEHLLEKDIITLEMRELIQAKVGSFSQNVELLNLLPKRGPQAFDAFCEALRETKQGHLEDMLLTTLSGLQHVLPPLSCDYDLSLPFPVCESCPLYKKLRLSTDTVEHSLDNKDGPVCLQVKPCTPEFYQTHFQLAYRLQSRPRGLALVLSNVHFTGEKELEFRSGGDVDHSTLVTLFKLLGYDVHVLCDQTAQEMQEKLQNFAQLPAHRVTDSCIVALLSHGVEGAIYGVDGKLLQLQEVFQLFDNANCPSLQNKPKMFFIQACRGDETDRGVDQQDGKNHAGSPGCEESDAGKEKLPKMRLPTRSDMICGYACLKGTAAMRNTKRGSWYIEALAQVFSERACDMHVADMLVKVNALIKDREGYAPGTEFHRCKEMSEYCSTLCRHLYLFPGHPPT

Cytochrome P450 3A4 = Cytochrome P450 3A4 (Homo sapiens, UniProt P08684); test: Inhibition of CYP3A4 (unknown origin) using midazolam substrate; assay type: ADME
Chain of Cytochrome P450 3A4 (P08684 whole entry): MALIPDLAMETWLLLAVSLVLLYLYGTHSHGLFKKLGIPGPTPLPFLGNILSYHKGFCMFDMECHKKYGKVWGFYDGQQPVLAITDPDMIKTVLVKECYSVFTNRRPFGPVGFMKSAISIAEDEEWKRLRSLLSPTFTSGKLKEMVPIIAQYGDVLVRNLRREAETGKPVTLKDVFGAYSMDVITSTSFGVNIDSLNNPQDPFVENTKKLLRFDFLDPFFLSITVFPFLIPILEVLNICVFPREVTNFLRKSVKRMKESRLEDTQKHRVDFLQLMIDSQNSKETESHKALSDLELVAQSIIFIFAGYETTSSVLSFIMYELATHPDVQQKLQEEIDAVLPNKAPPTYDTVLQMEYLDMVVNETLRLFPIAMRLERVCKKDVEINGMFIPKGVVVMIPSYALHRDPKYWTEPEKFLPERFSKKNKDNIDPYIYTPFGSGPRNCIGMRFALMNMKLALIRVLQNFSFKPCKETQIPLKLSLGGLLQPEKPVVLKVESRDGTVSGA
Outline: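 Reactions stopped with acetonitrile/0.1% formic acid plus labelled internal standard. Metabolite measured by LC-MS area ratio. IC50 by linear interpolation.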

Caspase-3 (Homo sapiens) = target: T4, Caspase-3 (Homo sapiens) (UniProt P42574); test: Inhibition of recombinant human caspase 3 using DEVDAA substrate at up to 20 uM after 3 hrs; outline: as §2
T4 sequence (whole entry): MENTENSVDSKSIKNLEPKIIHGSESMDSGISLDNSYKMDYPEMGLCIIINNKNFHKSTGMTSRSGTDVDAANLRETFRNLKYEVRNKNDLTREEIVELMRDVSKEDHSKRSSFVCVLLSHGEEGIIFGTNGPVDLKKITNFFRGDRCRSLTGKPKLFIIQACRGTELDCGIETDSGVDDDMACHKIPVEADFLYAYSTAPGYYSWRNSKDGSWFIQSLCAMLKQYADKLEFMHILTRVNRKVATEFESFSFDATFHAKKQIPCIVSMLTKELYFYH

[3] = target: Matrix metalloproteinase-9 (Homo sapiens) (UniProt P14780); test: Inhibition of recombinant human MMP-9 using GRIGFL substrate up to 20 uM; outline: as §2
Chain of Matrix metalloproteinase-9 (Homo sapiens) (P14780 whole entry): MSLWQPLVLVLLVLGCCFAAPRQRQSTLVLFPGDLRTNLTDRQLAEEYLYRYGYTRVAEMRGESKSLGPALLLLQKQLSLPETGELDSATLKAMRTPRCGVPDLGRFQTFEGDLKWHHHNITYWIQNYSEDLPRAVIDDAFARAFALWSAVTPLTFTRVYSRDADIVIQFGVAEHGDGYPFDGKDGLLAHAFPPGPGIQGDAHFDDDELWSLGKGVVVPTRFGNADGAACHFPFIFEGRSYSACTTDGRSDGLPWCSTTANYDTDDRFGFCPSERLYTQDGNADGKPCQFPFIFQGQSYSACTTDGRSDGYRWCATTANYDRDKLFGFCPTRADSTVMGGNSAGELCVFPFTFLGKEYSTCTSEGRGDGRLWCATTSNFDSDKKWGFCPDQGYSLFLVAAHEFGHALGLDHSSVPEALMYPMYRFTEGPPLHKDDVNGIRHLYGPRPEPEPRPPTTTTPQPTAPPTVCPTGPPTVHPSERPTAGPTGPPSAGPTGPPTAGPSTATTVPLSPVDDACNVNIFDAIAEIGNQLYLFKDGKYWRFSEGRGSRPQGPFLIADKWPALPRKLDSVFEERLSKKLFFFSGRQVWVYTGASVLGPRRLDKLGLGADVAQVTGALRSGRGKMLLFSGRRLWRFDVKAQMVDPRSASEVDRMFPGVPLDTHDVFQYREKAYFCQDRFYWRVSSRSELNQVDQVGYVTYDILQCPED

[4] = target: Coagulation factor X (Homo sapiens) (UniProt P00742); test: Inhibition of recombinant human factor 10a using ALPRTMFIQ substrate at up to 20 uM after 3 hrs
Chain of Coagulation factor X (Homo sapiens) (P00742 41-179 limits assumed): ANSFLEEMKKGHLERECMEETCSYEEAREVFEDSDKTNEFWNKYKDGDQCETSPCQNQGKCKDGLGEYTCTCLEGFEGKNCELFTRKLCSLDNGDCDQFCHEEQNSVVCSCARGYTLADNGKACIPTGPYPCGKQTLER
Chain of Coagulation factor X (Homo sapiens) (P00742 235-488 limits assumed): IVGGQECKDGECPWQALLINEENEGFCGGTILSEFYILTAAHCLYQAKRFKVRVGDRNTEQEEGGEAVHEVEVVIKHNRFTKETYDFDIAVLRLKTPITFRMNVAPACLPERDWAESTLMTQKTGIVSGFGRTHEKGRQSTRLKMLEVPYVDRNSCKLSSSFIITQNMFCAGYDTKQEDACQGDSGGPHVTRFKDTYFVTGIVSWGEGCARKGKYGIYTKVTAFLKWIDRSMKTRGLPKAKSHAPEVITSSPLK
Outline: (§3)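 Each protease was preincubated 30 min at 25 °C with compound in its assay buffer. Peptide substrate was then added and the reaction ran 3 h at 25 °C before quenching with SDS/EDTA/iodoacetate. Substrate-to-product conversion (%) was read by microfluidic electrophoresis. Compounds were tested in singlicate as 12-point 3-fold dilutions from 20 μM to 0.1 nM. IC50 was taken as the concentration giving 50% of no-compound control activity.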

[5] = target: Cathepsin D (Homo sapiens) (UniProt P07339); test: Inhibition of recombinant human cathepsin D using EVNLDAEFRK substrate at up to 20 uM after 3 hrs; outline: as §2
Chain of Cathepsin D (Homo sapiens) (P07339 65-162 limits assumed): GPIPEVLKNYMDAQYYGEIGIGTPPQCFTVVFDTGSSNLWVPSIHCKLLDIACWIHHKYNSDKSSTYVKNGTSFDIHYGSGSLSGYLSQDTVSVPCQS
Chain of Cathepsin D (Homo sapiens) (P07339 169-412 limits assumed): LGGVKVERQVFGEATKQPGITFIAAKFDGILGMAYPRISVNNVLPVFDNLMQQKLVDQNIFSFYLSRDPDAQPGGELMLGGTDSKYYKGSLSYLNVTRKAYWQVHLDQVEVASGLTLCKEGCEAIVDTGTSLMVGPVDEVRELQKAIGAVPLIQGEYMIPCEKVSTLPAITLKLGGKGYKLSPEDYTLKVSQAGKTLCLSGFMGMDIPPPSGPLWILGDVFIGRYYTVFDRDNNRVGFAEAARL

[6] = target: Urokinase-type plasminogen activator (Homo sapiens) (UniProt P00749); test: Inhibition of recombinant human uPA using GRTSSVEP substrate at up to 20 uM after 3 hrs; outline: as §3

SMILES	IC50 (Cytochrome P450 1A2) [µM]	IC50 (Cytochrome P450 2D6) [µM]	IC50 (Cytochrome P450 2C9) [µM]	inhibition (Caspase-5 (Homo sapiens)) [%]	inhibition [1] [%]	inhibition [2] [%]	inhibition (Caspase-2 (Homo sapiens)) [%]	IC50 (Cytochrome P450 3A4) [µM]	inhibition (Caspase-3 (Homo sapiens)) [%]	inhibition [3] [%]	inhibition [4] [%]	inhibition [5] [%]	inhibition [6] [%]
Cc1cc(CNC(=O)c2cc(C(=O)NCc3ccc(F)c(C)c3)ncn2)ccc1F	> 20	> 20	> 20	–	–	–	–	–	–	–	–	–	–
Oc1nc(SCc2ccc(Cl)cc2)nc2c1CCC2	8.6	> 20	19	< 10	> 10	< 10	< 10	> 20	< 10	> 10	< 10	< 10	< 10
COC(=O)c1ccc(CSc2nc3c(c(=O)[nH]2)CCC3)cc1	> 20	> 20	> 20	< 10	> 10	< 10	< 10	> 20	< 10	> 10	< 10	< 10	< 10
Cn1c(=O)n(Cc2ccc(C(=O)O)cc2)c(=O)c2cc(C#CCc3ccccc3)ccc21	> 2.5	> 2.5	> 2.5	–	–	–	–	> 2.5	–	–	–	–	–
Cc1ccc(CSc2nc(O)c3c(n2)CCC3)cc1	–	–	–	> 10	> 10	< 10	< 10	–	< 10	> 10	< 10	< 10	< 10
